In PMC3772642 (Nature, 2009):
No end group written: not given here. *: point of attachment. Dansyl = CN(C)c1cccc2c(S(=O)(=O)*)cccc12; Me3 = trimethyl-lysine, K(Me3)

How the values were obtained:
nucleosomes = experiment: pull-down, nucleosomes; format: binding; details: methylated or unmodified nucleosomes, not separated
Procedure, shortened: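 Reconstituted chromatin arrays (salt dialysis, agarose-column purified to remove free histone) at 2 ug were incubated with 2 ug protein or complex in 50mM Tris pH8.0, 50mM NaCl, 1 mM EDTA, 0.1% NP40 for 2 hours at 4°C. Capture was on NiNta beads for Eed or M2 beads for PRC2. After extensive washing, beads were eluted in SDS loading buffer and analysed by western blot.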

[1] = tested on: chromatin reconstituted with histones containing the different levels of H3K36 methylation; experiment: pull-down, H3K36 methylated chromatin; format: binding; details: NiNta pull-down, Fig. S8
Procedure, shortened: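 Chromatin arrays were built from recombinant histones carrying single chemically installed methyl-lysine analogs, assembled into octamers, formed by salt dialysis and cleared of free histone on an agarose column. 2 ug chromatin was incubated with 2 ug full-length His-tagged Eed in 50mM Tris pH8.0, 50mM NaCl, 1 mM EDTA, 0.1% NP40 for 2 hours at 4°C with NiNta beads. Beads were washed extensively, eluted in SDS loading buffer and analysed by western blot.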

[2] = tested on: chromatin trimethylated on H3K9; experiment: pull-down, chromatin trimethylated on H3K9; format: binding; details: 2 ug chromatin, 2 ug protein or complex, 2 hours at 4 C, western blot
Procedure, shortened: (§1)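 Recombinant histones were made in E. coli, assembled into octamers and formed into chromatin by salt dialysis, then purified on an agarose column. Chromatin (2 ug) was incubated with 2 ug Sf9-reconstituted PRC2-Ezh2 in 50 mM Tris pH 8.0, 50 mM NaCl, 1 mM EDTA, 0.1% NP40 with M2 beads for 2 h at 4 °C. Beads were washed, eluted in SDS loading buffer and analysed by western blot against a beads-only control.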

ΔEed = ΔEed (Homo sapiens, UniProt O75530, M370T); experiment: crystal structure of ΔEed with ligand; format: binding; details: crystallisation additive 0.6–0.7 M NDSB-195, 4.0–4.1 M formate
Procedure, shortened: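 ΔEed carrying Met-370Thr was purified by size exclusion (50 mM Tris-HCl pH 8.7, 150 mM NaCl, 3 mM TCEP) and held at 1.5 mg/ml with peptide at 7-fold molar excess, 15 mM TCEP. Hanging-drop vapour diffusion was run at 18 °C, mixing equal volumes with 3.7–3.9 M formate. Apo ΔEed (2.5 mg/ml) used 4.0–4.1 M formate with 0.6–0.7 M NDSB-195.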

[3] = target: truncated version of Eed (residues 77 to 441), ΔEed (UniProt O75530); experiment: other fluorescence titration
unmodified chromatin = experiment: pull-down, unmodified chromatin; format: binding; details: M2-Beads pull-down, 2 hours at 4 C, western blot
Procedure, shortened: as §1

[4] = target: truncated version of Eed (residues 77 to 441), ΔEed (UniProt O75530 78-441, Met-370Thr); experiment: other fluorescence titration

Molecule: PRC2 Eed (Tyr-365Ala): mutant PRC2 complex containing Eed (Tyr-365Ala)
- interaction with nucleosomes (nucleosomes): does not show binding to chromatin

Molecule: Eed: full-length His-tagged Eed protein
- interaction with H3K36 methylated chromatin [1]: not able to interact
- interaction with chromatin trimethylated on H3K9 [2]: did bind

Molecule: CC[N+](C)(C)CCCS(=O)(=O)[O-] [NDSB-195]
- electron density in central pocket of ΔEed (ΔEed): able to build into the extra electron density

Molecule: R26A of H3K27me3 peptide
- fold reduction of binding against the H3K27me3 peptide [3]: 1.5 fold

Molecule: ΔEed: truncated version of Eed (residues 77 to 441)
- interaction with nucleosomes (nucleosomes): failed to interact with nucleosomes

Molecule: PRC2: PRC2 complex purified from insect cells co-infected with baculovirus expressing each of the subunits
- interaction with chromatin trimethylated on H3K9 [2]: bound significantly tighter
- interaction with unmodified chromatin (unmodified chromatin): displayed some binding

Molecule: PRC2 Eed (Phe-97Ala): mutant PRC2 complex containing Eed (Phe-97Ala)
- interaction with nucleosomes (nucleosomes): does not show binding to chromatin

B1: dansyl labelled peptide KKKARK(Me3)SAGAAK-dansyl (peptide)
peptide: KKKARK(Me3)SAGAAK(Dansyl)
modifications: not fully specified; printed as KKKARK(Me3)SAGAAK-dansyl
- binding result [4]: binds
